The text below walks through data of publication PMC10012271 (ACS Infectious Diseases, 2023).

Data set [1] concerns the target human recombinant glyoxylase II (Homo sapiens, UniProt Q16775). Nature of the data set: Binding specificity, glyoxylase II activity. The data set is classed as biochemical. As to conditions: for reduction of glyoxylase II activity: concentration not stated in the sentence (Table S2).
The subject of data set [2] is Klebsiella pneumoniae ATCC 700603. In words: MIC, broth microdilution / checkerboard. The data set is classed as cell-based.
For data set [3], the system named is Klebsiella pneumoniae NDM. In words: MIC, broth microdilution / checkerboard. The data set is classed as cell-based. The essentials: (§1)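 Two-fold dilution series in Mueller Hinton broth, per CLSI. Meropenem stock was in water and test compound stock in 50% DMSO, with final DMSO <1.0%. Wells got a 0.5 McFarland-standardised inoculum and were incubated at 35 °C for 18–20 h. MIC was the lowest concentration with no visible growth, run in triplicate.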

Data set [4] has as its system E. coli ATCC 25922. In words: Antimicrobial susceptibility testing, broth microdilution. The data set is classed as cell-based. As to conditions: Escherichia coli, ATCC25922, read-out: MIC alone. The procedure, abridged: as §1
Data set [5] deals with E. coli AUS 271 (NDM-1). Described as above. The data set is classed as cell-based. As to conditions: Escherichia coli, read-out: MIC alone. The essentials: as §1
The test system of data set [6] is E. coli FEK (NDM-4). Described as above. The data set is classed as cell-based. As to conditions: Escherichia coli, read-out: MIC alone. The procedure, abridged: as §1
Data set [7] has as its system E. coli JAP (IMP-1). The description is as above. The data set is classed as cell-based. The following applies: Escherichia coli, read-out: MIC alone. The essentials: as §1
The subject of data set [8] is E. coli TWA (IMP-8). The data set is described as above. The data set is classed as cell-based. The following applies: Escherichia coli, read-out: MIC alone. The procedure, abridged:
as §1

Data set [9] concerns E. cloacae IR 386 (NDM-1). The description is as above. The data set is classed as cell-based. As to conditions: Enterobacter cloacae, read-out: MIC alone. The essentials:
as §1

Data set [10] deals with E. cloacae KAR (VIM-1). The description is as above. The data set is classed as cell-based. As to conditions: Enterobacter cloacae, read-out: MIC alone. The essentials:
as §1

Data set [11] concerns K. pneumoniae USA 449 (NDM). Described as above. The data set is classed as cell-based. The following applies: Klebsiella pneumoniae, read-out: MIC alone. The essentials:
as §1

The subject of data set [12] is K. pneumoniae NDM. Nature of the data set: Time kill kinetic study. The data set is classed as cell-based. As to conditions: without BP1. The essentials: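 Overnight culture was diluted to about 10^6 cfu/mL and exposed to test compound fixed at 32 mg/L plus meropenem 0.5, 1 or 2 mg/L. Incubation was at 35 °C with 100 rpm shaking, alongside drug-free and meropenem-only controls. At 0, 2, 4, 6, 8 and 24 h, 0.1 mL was plated on MHA and incubated at 35 °C for ≥18 h, then cfu/mL counted. Analysis was by ANOVA.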

Data set [13] is described as follows: In vivo single-dose pharmacokinetics. As to conditions: 10 mg/kg.b.w IP, plasma. On the set-up: species or system BALB/c mice. The essentials: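 Female BALB/c mice, 6–8 weeks, acclimatised two weeks, got meropenem 10 mg/kg.b.w plus test compound 10 mg/kg.b.w together IP. Animals were killed at 0, 5, 15, 30, 45, 60, 90 and 120 min post-dose, with blood taken by cardiac puncture and stored at −80 °C. Drugs were quantified by LC–MS/MS (C18, water/acetonitrile with 0.1% TFA gradient, ESI, MRM mode).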

Converted amounts (≈) assume the structure as drawn. “Also recorded” adds a separate entry of the source.

As to `O=C(O)CN(CCN(CC(=O)O)CC(=O)O)CC(=O)O` [EDTA], the “reduction of glyoxylase II activity” value in data set [1] stood at 39%.
A word on the MIC: it is the lowest concentration that inhibits growth of the organism. On to `O=C(O)CN1CCN(CC(=O)O)CCN(CC(=O)O)CC1` [NOTA, 1,4,7-triazacyclononane-1,4,7-triacetic acid], for which the MIC result is “do not possess any activity; also recorded: resistant from 256 to 0.125” in data set [2] (drug alone) and “do not possess any activity” in data set [3] (drug alone). In addition, the “inhibition of glyoxylase II” value in data set [1] (up to 500 μM) is given as “did not reduce the activity”.
In the case of `c1ccc(CN(CCN(Cc2ccccn2)Cc2ccccn2)Cc2ccccn2)nc1` [TPEN, N,N,N′,N′-tetrakis(2-pyridinylmethyl)-1,2-ethanediamine], the “reduction of glyoxylase II activity” value in data set [1] was found to be 48%.
On to `C[C@@H](O)[C@H]1C(=O)N2C(C(=O)O)=C(S[C@@H]3CN[C@H](C(=O)N(C)C)C3)[C@H](C)[C@H]12` [meropenem], for which the MIC in data set [2] (Klebsiella pneumoniae, ATCC700603) came to 0.03 µg/mL; in data set [3] (Klebsiella pneumoniae), 128 µg/mL; in [4] it was 0.06 µg/mL (≈ 0.156 µM); in data set [5], 128 µg/mL (≈ 334 µM); in [6], 128 µg/mL (≈ 334 µM); in data set [7], 8 µg/mL (≈ 20.9 µM). Besides, the MIC in data set [8] came to 4 µg/mL (≈ 10.4 µM); in data set [9] it was 32 µg/mL (≈ 83.4 µM); in data set [10], 16 µg/mL (≈ 41.7 µM); in [11], 128 µg/mL (≈ 334 µM). Also, the “time-kill activity, meropenem-only test group” value in [12] is listed as “ineffectiveness”. The “time of peak concentration (Cmax) post drug administration” value in [13] stood at 15 min.
